Activity calls are given as the source filed them. The calls are words filed in the database; no cut-off is given here. Peptide text beside a SMILES is read from it. * marks the point of attachment. ACPC(1S,2S) = N[C@H]1CCC[C@@H]1C(=O)*
Key:
Type in all cases: functional, cell-based
[1] = target: T1, Parathyroid hormone/parathyroid hormone-related peptide receptor (Homo sapiens) (UniProt Q03431); experiment: Agonist activity at extracellular domain truncate human PTH1 receptor expressed in GD5 cells assessed as induction of cAMP after 12 to 20 mins by luciferase reporter gene assay
T1 sequence (whole entry): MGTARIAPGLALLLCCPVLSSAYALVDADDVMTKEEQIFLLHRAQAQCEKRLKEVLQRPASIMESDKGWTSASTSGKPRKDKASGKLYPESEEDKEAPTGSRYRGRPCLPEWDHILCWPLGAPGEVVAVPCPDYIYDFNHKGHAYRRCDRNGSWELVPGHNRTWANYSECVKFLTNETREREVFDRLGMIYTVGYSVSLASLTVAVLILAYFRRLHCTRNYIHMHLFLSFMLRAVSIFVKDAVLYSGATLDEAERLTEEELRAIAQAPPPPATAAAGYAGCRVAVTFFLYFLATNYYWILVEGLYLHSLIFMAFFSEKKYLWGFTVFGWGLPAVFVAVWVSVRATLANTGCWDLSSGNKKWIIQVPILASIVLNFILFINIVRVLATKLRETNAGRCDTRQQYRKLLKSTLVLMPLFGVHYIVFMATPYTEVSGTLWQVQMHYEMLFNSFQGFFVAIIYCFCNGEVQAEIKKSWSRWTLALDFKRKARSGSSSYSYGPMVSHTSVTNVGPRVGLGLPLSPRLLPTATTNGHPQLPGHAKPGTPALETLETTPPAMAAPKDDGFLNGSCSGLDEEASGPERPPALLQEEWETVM
Summary of the method: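 HEK293-derived lines stably expressing Glosensor cAMP reporter plus full-length human PTHR1 (GP2.3) or ECD-truncated PTHR1 (GD5). Confluent monolayers preincubated at room temperature in CO2-independent medium with 0.5 mM D-luciferin until baseline stable (30 min), then varied agonist concentrations added. Maximal luminescence (12−20 min) used for sigmoidal variable-slope fits.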

[2] = target: T2, Parathyroid hormone/parathyroid hormone-related peptide receptor (Homo sapiens, UniProt Q03431); experiment: Agonist activity at human PTH1 receptor expressed in human GP2.3 cells assessed as induction of cAMP after 12 to 20 mins by luciferase reporter gene assay
T2 sequence (Q03431 whole entry): T1 sequence (whole entry)

[3] = target: T1, Parathyroid hormone/parathyroid hormone-related peptide receptor (Homo sapiens); experiment: Agonist activity at human PTH1 receptor expressed in human GP2.3 cells assessed as induction of cAMP after 12 to 20 mins by luciferase reporter gene assay relative to PTH(1 to 34 residues)-NH2

Activity [1] | EC50 ([2]; read-out: EC50) | fold change (FC) [3] | EC50 [2] | SMILES
Active | 120 pM | 1.3 | – | CC[C@H](C)[C@H](NC(=O)[C@H](CCC(=O)O)NC(=O)[C@H](CO)NC(=O)[C@@H](NC(=O)[C@@H](N)CO)C(C)C)C(=O)N[C@@H](CCC(N)=O)C(=O)N[C@H]1CCC[C@@H]1C(=O)N[C@@H](CCSC)C(=O)N[C@@H](Cc1cnc[nH]1)C(=O)N[C@@H](CC(N)=O)C(=O)N[C@@H](CC(C)C)C(=O)NCC(=O)N[C@@H](CCCCN)C(=O)N[C@@H](Cc1cnc[nH]1)C(=O)N[C@@H](CC(C)C)C(=O)N[C@@H](CC(N)=O)C(=O)N[C@@H](CO)C(=O)N[C@@H](CCSC)C(=O)N[C@@H](CCC(=O)O)C(=O)N[C@@H](CCCNC(=N)N)C(=O)N[C@H](C(=O)N[C@@H](CCC(=O)O)C(=O)N[C@@H](Cc1c[nH]c2ccccc12)C(=O)N[C@@H](CC(C)C)C(=O)N[C@@H](CCCNC(=N)N)C(=O)N[C@@H](CCCCN)C(=O)N[C@@H](CCCCN)C(=O)N[C@@H](CC(C)C)C(=O)N[C@@H](CCC(N)=O)C(=O)N[C@@H](CC(=O)O)C(=O)N[C@H](C(=O)N[C@@H](Cc1cnc[nH]1)C(=O)N[C@@H](CC(N)=O)C(=O)N[C@@H](Cc1ccccc1)C(N)=O)C(C)C)C(C)C
Active | 170 pM | 1.9 | – | CSCC[C@H](NC(=O)[C@H](CO)NC(=O)[C@H](CC(N)=O)NC(=O)[C@H](CC(C)C)NC(=O)[C@H](Cc1cnc[nH]1)NC(=O)[C@H](CCCCN)NC(=O)CNC(=O)[C@H](CC(C)C)NC(=O)[C@H](CC(N)=O)NC(=O)[C@H](Cc1cnc[nH]1)NC(=O)[C@H](CCSC)NC(=O)[C@H](CC(C)C)NC(=O)[C@H](CCC(N)=O)NC(=O)[C@H]1CCC[C@@H]1NC(=O)[C@H](CCC(=O)O)NC(=O)[C@H](CO)NC(=O)[C@@H](NC(=O)[C@@H](N)CO)C(C)C)C(=O)N[C@@H](CCC(=O)O)C(=O)N[C@@H](CCCNC(=N)N)C(=O)N[C@H](C(=O)N[C@@H](CCC(=O)O)C(=O)N[C@@H](Cc1c[nH]c2ccccc12)C(=O)N[C@@H](CC(C)C)C(=O)N[C@@H](CCCNC(=N)N)C(=O)N[C@@H](CCCCN)C(=O)N[C@@H](CCCCN)C(=O)N[C@@H](CC(C)C)C(=O)N[C@@H](CCC(N)=O)C(=O)N[C@@H](CC(=O)O)C(=O)N[C@H](C(=O)N[C@@H](Cc1cnc[nH]1)C(=O)N[C@@H](CC(N)=O)C(=O)N[C@@H](Cc1ccccc1)C(N)=O)C(C)C)C(C)C
Active | 340 pM | 3.7 | – | CC[C@H](C)[C@H](NC(=O)[C@H](CCC(=O)O)NC(=O)[C@H](CO)NC(=O)[C@@H](NC(=O)[C@@H](N)CO)C(C)C)C(=O)N[C@H]1CCC[C@@H]1C(=O)N[C@@H](CC(C)C)C(=O)N[C@@H](CCSC)C(=O)N[C@@H](Cc1cnc[nH]1)C(=O)N[C@@H](CC(N)=O)C(=O)N[C@@H](CC(C)C)C(=O)NCC(=O)N[C@@H](CCCCN)C(=O)N[C@@H](Cc1cnc[nH]1)C(=O)N[C@@H](CC(C)C)C(=O)N[C@@H](CC(N)=O)C(=O)N[C@@H](CO)C(=O)N[C@@H](CCSC)C(=O)N[C@@H](CCC(=O)O)C(=O)N[C@@H](CCCNC(=N)N)C(=O)N[C@H](C(=O)N[C@@H](CCC(=O)O)C(=O)N[C@@H](Cc1c[nH]c2ccccc12)C(=O)N[C@@H](CC(C)C)C(=O)N[C@@H](CCCNC(=N)N)C(=O)N[C@@H](CCCCN)C(=O)N[C@@H](CCCCN)C(=O)N[C@@H](CC(C)C)C(=O)N[C@@H](CCC(N)=O)C(=O)N[C@@H](CC(=O)O)C(=O)N[C@H](C(=O)N[C@@H](Cc1cnc[nH]1)C(=O)N[C@@H](CC(N)=O)C(=O)N[C@@H](Cc1ccccc1)C(N)=O)C(C)C)C(C)C
Active | 270 pM | 3 | – | CC[C@H](C)[C@H](NC(=O)[C@H](CCC(=O)O)NC(=O)[C@H](CO)NC(=O)[C@H]1CCC[C@@H]1NC(=O)[C@@H](N)CO)C(=O)N[C@@H](CCC(N)=O)C(=O)N[C@@H](CC(C)C)C(=O)N[C@@H](CCSC)C(=O)N[C@@H](Cc1cnc[nH]1)C(=O)N[C@@H](CC(N)=O)C(=O)N[C@@H](CC(C)C)C(=O)NCC(=O)N[C@@H](CCCCN)C(=O)N[C@@H](Cc1cnc[nH]1)C(=O)N[C@@H](CC(C)C)C(=O)N[C@@H](CC(N)=O)C(=O)N[C@@H](CO)C(=O)N[C@@H](CCSC)C(=O)N[C@@H](CCC(=O)O)C(=O)N[C@@H](CCCNC(=N)N)C(=O)N[C@H](C(=O)N[C@@H](CCC(=O)O)C(=O)N[C@@H](Cc1c[nH]c2ccccc12)C(=O)N[C@@H](CC(C)C)C(=O)N[C@@H](CCCNC(=N)N)C(=O)N[C@@H](CCCCN)C(=O)N[C@@H](CCCCN)C(=O)N[C@@H](CC(C)C)C(=O)N[C@@H](CCC(N)=O)C(=O)N[C@@H](CC(=O)O)C(=O)N[C@H](C(=O)N[C@@H](Cc1cnc[nH]1)C(=O)N[C@@H](CC(N)=O)C(=O)N[C@@H](Cc1ccccc1)C(N)=O)C(C)C)C(C)C
Active | 150 pM | 1.6 | – | CC[C@H](C)[C@H](NC(=O)[C@H](CCC(=O)O)NC(=O)[C@H](CO)NC(=O)[C@@H](NC(=O)[C@H]1CCC[C@@H]1N)C(C)C)C(=O)N[C@@H](CCC(N)=O)C(=O)N[C@@H](CC(C)C)C(=O)N[C@@H](CCSC)C(=O)N[C@@H](Cc1cnc[nH]1)C(=O)N[C@@H](CC(N)=O)C(=O)N[C@@H](CC(C)C)C(=O)NCC(=O)N[C@@H](CCCCN)C(=O)N[C@@H](Cc1cnc[nH]1)C(=O)N[C@@H](CC(C)C)C(=O)N[C@@H](CC(N)=O)C(=O)N[C@@H](CO)C(=O)N[C@@H](CCSC)C(=O)N[C@@H](CCC(=O)O)C(=O)N[C@@H](CCCNC(=N)N)C(=O)N[C@H](C(=O)N[C@@H](CCC(=O)O)C(=O)N[C@@H](Cc1c[nH]c2ccccc12)C(=O)N[C@@H](CC(C)C)C(=O)N[C@@H](CCCNC(=N)N)C(=O)N[C@@H](CCCCN)C(=O)N[C@@H](CCCCN)C(=O)N[C@@H](CC(C)C)C(=O)N[C@@H](CCC(N)=O)C(=O)N[C@@H](CC(=O)O)C(=O)N[C@H](C(=O)N[C@@H](Cc1cnc[nH]1)C(=O)N[C@@H](CC(N)=O)C(=O)N[C@@H](Cc1ccccc1)C(N)=O)C(C)C)C(C)C ({ACPC(1S,2S)}-VSEIQLMHNLGKHLNSMERVEWLRKKLQDVHNF-NH2)
Active | 9740 pM | 107 | – | CC[C@H](C)[C@H](NC(=O)[C@H](CCC(=O)O)NC(=O)[C@H](CO)NC(=O)[C@@H](NC(=O)[C@@H](N)CO)C(C)C)C(=O)N[C@@H](CCC(N)=O)C(=O)N[C@@H](CC(C)C)C(=O)N[C@H]1CCC[C@@H]1C(=O)N[C@@H](Cc1cnc[nH]1)C(=O)N[C@@H](CC(N)=O)C(=O)N[C@@H](CC(C)C)C(=O)NCC(=O)N[C@@H](CCCCN)C(=O)N[C@@H](Cc1cnc[nH]1)C(=O)N[C@@H](CC(C)C)C(=O)N[C@@H](CC(N)=O)C(=O)N[C@@H](CO)C(=O)N[C@@H](CCSC)C(=O)N[C@@H](CCC(=O)O)C(=O)N[C@@H](CCCNC(=N)N)C(=O)N[C@H](C(=O)N[C@@H](CCC(=O)O)C(=O)N[C@@H](Cc1c[nH]c2ccccc12)C(=O)N[C@@H](CC(C)C)C(=O)N[C@@H](CCCNC(=N)N)C(=O)N[C@@H](CCCCN)C(=O)N[C@@H](CCCCN)C(=O)N[C@@H](CC(C)C)C(=O)N[C@@H](CCC(N)=O)C(=O)N[C@@H](CC(=O)O)C(=O)N[C@H](C(=O)N[C@@H](Cc1cnc[nH]1)C(=O)N[C@@H](CC(N)=O)C(=O)N[C@@H](Cc1ccccc1)C(N)=O)C(C)C)C(C)C
Active | – | – | Not Active | CC[C@H](C)[C@H](NC(=O)[C@H]1CCC[C@@H]1NC(=O)[C@H](CO)NC(=O)[C@@H](NC(=O)[C@@H](N)CO)C(C)C)C(=O)N[C@@H](CCC(N)=O)C(=O)N[C@@H](CC(C)C)C(=O)N[C@@H](CCSC)C(=O)N[C@@H](Cc1cnc[nH]1)C(=O)N[C@@H](CC(N)=O)C(=O)N[C@@H](CC(C)C)C(=O)NCC(=O)N[C@@H](CCCCN)C(=O)N[C@@H](Cc1cnc[nH]1)C(=O)N[C@@H](CC(C)C)C(=O)N[C@@H](CC(N)=O)C(=O)N[C@@H](CO)C(=O)N[C@@H](CCSC)C(=O)N[C@@H](CCC(=O)O)C(=O)N[C@@H](CCCNC(=N)N)C(=O)N[C@H](C(=O)N[C@@H](CCC(=O)O)C(=O)N[C@@H](Cc1c[nH]c2ccccc12)C(=O)N[C@@H](CC(C)C)C(=O)N[C@@H](CCCNC(=N)N)C(=O)N[C@@H](CCCCN)C(=O)N[C@@H](CCCCN)C(=O)N[C@@H](CC(C)C)C(=O)N[C@@H](CCC(N)=O)C(=O)N[C@@H](CC(=O)O)C(=O)N[C@H](C(=O)N[C@@H](Cc1cnc[nH]1)C(=O)N[C@@H](CC(N)=O)C(=O)N[C@@H](Cc1ccccc1)C(N)=O)C(C)C)C(C)C
